# Measurements: ChEMBL document CHEMBL5150070, “Tricyclic SpiroLactams Kill Mycobacteria In Vitro and In Vivo by Inhibiting Type II NADH Dehydrogenases” (J Med Chem, 2022)
# Active and inactive are the calls of the source. The calls are words filed in the database; no cut-off is given here.
# Experiments:
# [1] = Toxicity in noninfected zebrafish larvae assessed as larval development; set-up: species or system Danio rerio; settings: in vivo
# [2] = tested on: Mycobacteroides abscessus; test: Antibiotic activity against Mycobacterium abscessus CIP104536, Rough variant assessed as reduction in bacterial cell growth by measuring resazurin reduction incubated for 6 days by fluorescence microplate based assay; format: functional; settings: 144 h, time 6 day
# [3] = Toxicity in noninfected zebrafish larvae assessed as toxic effect; set-up: species or system Danio rerio; settings: in vivo
# [4] = tested on: Mycobacterium tuberculosis; test: Inhibition of Ndh2 in Mycobacterium tuberculosis assessed as increase in NADH/NAD+ ratio at 600 nM measured after 24 hrs
# Outline: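 Mid-log H37Rv diluted to OD600 0.3 and exposed to compound at 37°C for 2 and 24 h. Pellets extracted in 0.2 M HCl (NAD⁺) or 0.2 M NaOH (NADH), bead-milled, heated 55°C 10 min, neutralised. NAD/NADH-Glo luminescence read against an NADH standard curve, corrected for OD600. Three independent experiments, duplicate technical replicates.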
# [5] = tested on: Mycobacterium marinum; test: Antibiotic activity against Mycobacterium marinum M strain assessed as reduction in bacterial cell growth by measuring resazurin reduction incubated for 6 days by fluorescence microplate based assay; format: functional; settings: 144 h, time 6 day
# [6] = Octanol/PBS partition coefficient, logD of compound at pH 7.4 measured after 2 hrs by shake flask method; format: physicochemical; settings: octanol/water, pH 7.4, 2 h
# Outline: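 A 10 mM DMSO stock was diluted 50-fold into 1:1 octanol:PBS pH 7.4 and shaken gently for 2 h at room temperature. Each phase was diluted 50-fold in MeOH and quantified by LC-MS/MS. LogD = log of the octanol/PBS concentration ratio from mass signals. Run in triplicate.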
# [7] = Metabolic stability in mouse liver microsomes; format: ADME, Microsome
# [8] = tested on: Staphylococcus aureus; test: Antibiotic activity against Staphylococcus aureus SH1000 assessed as reduction in bacterial cell growth by measuring resazurin reduction incubated for 6 days by fluorescence microplate based assay; format: functional; settings: SH1000, 144 h, time 6 day
# Outline: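 E. coli BW25113, E. coli ΔtolC and S. aureus SH1000 were cultured and tested in cation-adjusted Mueller Hinton II broth. Viability was read by adding resazurin and measuring resorufin fluorescence at Ex 530 nm / Em 590 nm.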
# [9] = tested on: Mycobacteroides abscessus; test: Antibiotic activity against Mycobacterium abscessus CIP104536, Smooth variant assessed as reduction in bacterial cell growth by measuring resazurin reduction incubated for 6 days by fluorescence microplate based assay; format: functional; settings: 144 h, time 6 day
# [10] = tested on: Mycobacterium avium; test: Antibiotic activity against Mycobacterium avium TMC 724, ATCC-25291 assessed as reduction in bacterial cell growth by measuring resazurin reduction incubated for 6 days by fluorescence microplate based assay; format: functional; settings: TMC 724, ATCC-25291, 144 h, time 6 day
# [11] = tested on: Mycobacterium tuberculosis; test: Antimycobacterial activity against Mycobacterium tuberculosis H37Rv infected in human A-THP1 macrophages assessed as viability of infected macrophages incubated for 96 hrs by fluorescence microplate assay; format: functional, organism-based
# Outline: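 THP-1 cells differentiated with 50 ng/mL PMA for 72 h, infected with log-phase H37Rv (MOI 10, 2 h), and extracellular bacteria killed with 50 µg/mL amikacin for 1 h. Cells detached and seeded at 5×10⁵/mL in RPMI-10% FBS with PMA onto pre-dispensed compound, 96 h at 37°C, 5% CO₂. Macrophage viability by 0.05% resazurin fluorescence.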
# [12] = tested on: Mycobacterium marinum; test: In vivo antimycobacterial efficacy in Mycobacterium marinum expressing Wasabi infected zebrafish larvae assessed as prolongation of survival treated for 4 days after 1 day post infection; format: functional, organism-based; settings: dose 0.3-1.2 µM, time 4.0 day, DDE = dose-dependent effect
# Outline: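 Golden mutant or Tg(mpeg1:mCherry) zebrafish embryos were dechorionated and anaesthetised in 0.016% tricaine. At 30 hpf, 2–3 nL containing about 200–250 cfu of Wasabi-expressing M. marinum M (pTEC15) was injected into the caudal vein. The inoculum was confirmed by plating on 7H10. Embryos were kept in E3 at 28.5 °C, 12 per well, to follow infection and survival.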
# [13] = tested on: Mycobacterium tuberculosis; test: Bactericidal activity against Non-replicating Mycobacterium tuberculosis ss18b-lux assessed as bacterial killing by measuring CFU after 1 week; format: functional, organism-based; settings: time 1.0 weeks, DDE = dose-dependent effect
# Outline: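 Streptomycin-dependent 18b-lux starved of streptomycin for 14 days (OD600 reset to 0.2 on days 7 and 13) to become non-replicating. Diluted to OD600 0.15 on dispensed compound and held at 37°C. On day 7, active wells plated on 7H11-OADC with 50 µg/mL streptomycin and incubated up to 8 weeks for cfu.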
# [14] = tested on: Pseudomonas aeruginosa; test: Antibiotic activity against Pseudomonas aeruginosa POA1 assessed as reduction in bacterial cell growth by measuring resazurin reduction incubated for 6 days by fluorescence microplate based assay; format: functional; settings: POA1, 144 h, time 6 day
# [15] = tested on: Mycobacterium marinum; test: in vivo antimycobacterial efficacy in Mycobacterium marinum infected zebrafish larvae assessed as reduction in bacterial burden at 0.25 to 2 micog/ml measured after 2 to 4 days off post infection; format: functional, organism-based; settings: time 2-4 day
# [16] = tested on: Mycobacterium tuberculosis; test: Antimycobacterial activity against Mycobacterium tuberculosis H37Rv assessed as reduction in bacterial cell growth by measuring resazurin reduction incubated for 6 days by fluorescence microplate based assay; format: functional; settings: time 6 day
# [17] = tested on: Bacillus subtilis; test: Antibiotic activity against Bacillus subtilis ATCC6633 assessed as reduction in bacterial cell growth by measuring resazurin reduction incubated for 6 days by fluorescence microplate based assay; format: functional; settings: ATCC6633, 144 h, time 6 day
# [18] = tested on: Mycobacterium tuberculosis; test: Bactericidal activity against replicating Mycobacterium tuberculosis H37Rv assessed as reduction in colony forming unit measured at 2 to 4 times of MIC after 1 to 2 weeks; format: functional; settings: time 1-2 weeks
# Outline: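 Mid-log H37Rv in 7H9-GTy-OADC diluted to OD600 0.02 (~1×10⁶ cfu/mL) and exposed to compound in 96-well replica plates for 1 or 2 weeks. For the 3 lowest concentrations without visible growth, serial 10-fold dilutions plated on 7H11-OADC and cfu counted over 6 weeks at 37°C. Four independent experiments; log10 cfu/mL ± SD.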
# [19] = tested on: Mycobacterium tuberculosis; test: Bactericidal activity against Non-replicating Mycobacterium tuberculosis ss18b-lux model assessed as decrease in luminescence at 10 to 10000 nM; format: functional, organism-based; settings: dose 10-10000 nM, TDE = time-dependent effect
# Outline: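 Non-replicating streptomycin-starved 18b-lux (14-day starvation) diluted to OD600 0.15 in white 96-well plates with compound and incubated at 37°C. Luminescence read on days 1, 2, 5 and 7 and expressed relative to no-antibiotic controls (n ≥ 3).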
# [20] = tested on: Mycobacterium tuberculosis; test: Inhibition of Ndh2 in Mycobacterium tuberculosis assessed as decrease in ATP concentration measured after 24 hrs; settings: DDE = dose-dependent effect
# Outline: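 Log-phase H37Rv diluted to OD600 0.01 in complete 7H9 and exposed in 96-well plates to compound added from a 100× DMSO stock, at 37°C. ATP measured with BacTiter-Glo luminescence after 4 and 24 h; three independent experiments.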
# [21] = tested on: Mycobacterium tuberculosis; test: Antibiotic activity against Mycobacterium tuberculosis H37Rv assessed as reduction in bacterial cell growth by measuring resazurin reduction incubated for 6 days by fluorescence microplate based assay; format: functional; settings: 144 h, time 6 day
# [22] = tested on: Klebsiella pneumoniae; test: Antibiotic activity against Klebsiella pneumoniae LMG 2095 assessed as reduction in bacterial cell growth by measuring resazurin reduction incubated for 6 days by fluorescence microplate based assay; format: functional; settings: LMG 2095, 144 h, time 6 day
smiles,measurement,setting,value
CC(C)[C@H]1CO[C@]23CCN(Cc4ccc(C(F)(F)F)cc4)C[C@H]2CCC(=O)N13,Activity,[1],Non-Toxic
same,MIC,[2],6.3 µM
same,Activity,[3],Non-Toxic
same,inhibition,[4],Active
same,MIC,[5],0.19 µM
same,logD,[6],3.4
same,Drug metabolism,[7],Metabolite_Detected
same,MIC,[8],> 100 µM
same,MIC,[9],5 µM
same,MIC,[10],0.55 µM
same,IC50,[11],460 nM
same,Activity,[12],Dde
same,Activity,[13],Dde
same,MIC,[14],> 100 µM
same,Activity,[15],Active
same,MIC98,[16],0.1 µM
same,MIC,[17],> 100 µM
same,Activity,[18],0.8 log10CFU
same,Activity,[19],Tde
same,inhibition,[20],Dde
same,MIC,[21],0.1 µM
same,MIC,[22],> 100 µM
